Article PMC9064241 (RSC Advances, 2019)

Columns and labels:
[1] = molecular target: T1, human FFA1 (Homo sapiens, UniProt O14842); test: DMR agonist assay in CHO-FFA1 cells; type: cell-based; conditions: for EC50: CHO-FFA1 cell, EC50, NPs-derived FFA4 agonists
[2] = tested on: HT29 cells; test: DMR agonist assay in HT29 cells; type: cell-based, Human; conditions: for EC50: Homo sapiens, HT-29, read-out: HT29 cell, EC50, NPs-derived FFA4 agonists, DMR, HT29 cells
[3] = molecular target: T2, human FFA4 (Homo sapiens, UniProt Q5NUL3); test: FLIPR calcium flux assay in CHO-FFA4 cells; type: cell-based; conditions: acetylshikonin 100 μM, TUG891 15 μM
T2 sequence (Q5NUL3 1-361): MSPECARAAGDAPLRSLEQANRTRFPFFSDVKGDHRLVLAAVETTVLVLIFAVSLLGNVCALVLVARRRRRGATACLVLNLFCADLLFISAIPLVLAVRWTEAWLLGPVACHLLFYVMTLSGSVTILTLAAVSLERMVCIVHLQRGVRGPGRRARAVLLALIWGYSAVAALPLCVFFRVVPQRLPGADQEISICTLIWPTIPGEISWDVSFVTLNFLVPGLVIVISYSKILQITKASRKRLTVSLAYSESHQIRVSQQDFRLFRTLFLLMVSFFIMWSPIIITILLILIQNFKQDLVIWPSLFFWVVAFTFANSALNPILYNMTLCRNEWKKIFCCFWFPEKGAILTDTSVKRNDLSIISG

[4] = molecular target: T2, human FFA4; test: DMR agonist assay in CHO-FFA4 cells; type: cell-based; conditions: for EC50: CHO-FFA4 cell, EC50, NPs-derived FFA4 agonists, DMR, CHO-FFA4 cells; for Selectivity between FFA4 and FFA1: comparison of DMR activity in CHO-FFA4 and CHO-FFA1 cells; for DMR response relative to the TUG891-induced response: screening of 140 natural compounds in CHO-FFA4 cells, of the TUG891-induced response (∼80 pm); for DMR response in CHO-FFA4 cells: 100 μM ALA, 12.5 μM GW9508, 10 μM TAK875 (Fig. 2A)
[5] = tested on: CHO-K1 cells; test: DMR agonist assay in parental CHO-K1 cells; type: cell-based, Chinese hamster
In short: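 Parental CHO-K1 cells were grown in Ham's F12K with 10% FBS, then seeded on biosensor microplates overnight to a confluent monolayer. Cells were washed twice and held 1–2 h in HBSS, 10 mM HEPES, pH 7.2, 0.1% BSA. After a 2 min baseline, the test compound, diluted in the same buffer, was added. Label-free DMR was recorded for 1 h.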

[6] = molecular target: T1, human FFA1; test: DMR desensitization assay in CHO-FFA1 cells; type: cell-based; conditions: CHO-FFA1 cell Desensitization IC50, IC50 to desensitize the DMR of 1 μM GW9508 in CHO-FFA1 cells
[7] = tested on: HT29 cells; test: DMR desensitization assay in HT29 cells; type: cell-based; conditions: Homo sapiens, HT-29, read-out: HT 29 cell Desensitization IC50
[8] = molecular target: T2, human FFA4; test: DMR desensitization assay in CHO-FFA4 cells; type: cell-based
[9] = tested on: FFA4; conditions: read-out: EC50 as natural FFA4 agonist; literature retrieval; cited from earlier work

T1 sequence (O14842 whole entry): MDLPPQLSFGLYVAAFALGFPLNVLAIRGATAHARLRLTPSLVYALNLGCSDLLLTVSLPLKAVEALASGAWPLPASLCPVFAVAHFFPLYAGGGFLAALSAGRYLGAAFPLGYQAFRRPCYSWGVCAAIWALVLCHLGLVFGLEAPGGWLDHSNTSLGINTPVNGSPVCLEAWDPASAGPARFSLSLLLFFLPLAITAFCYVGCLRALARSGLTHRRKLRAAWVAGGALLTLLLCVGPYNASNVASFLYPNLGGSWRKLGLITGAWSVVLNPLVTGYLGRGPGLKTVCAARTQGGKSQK

CC(=O)O[C@H](CC=C(C)C)C1=CC(=O)c2c(O)ccc(O)c2C1=O [Acetylshikonin, acetylshikonin]
EC50 [1]: 6.17 ± 2.81 µM | EC50 [2]: 2.82 ± 0.39 µM | Ca2+ response in CHO-FFA4 cells [3]: produced a Ca^2+ response | EC50 [4]: 10.2 ± 2.95 µM | Selectivity between FFA4 and FFA1 [4]: non-selective | DMR response relative to the TUG891-induced response [4]: greater than 30%

Cc1cc(O)c2c(c1)C(=O)c1cc(O)cc(O)c1C2=O [Emodin, emodin]
EC50 [1]: > 100 µM | EC50 [2]: ~39 µM | EC50 [4]: 38.2 ± 5.02 µM | Selectivity between FFA4 and FFA1 [4]: selectivity on FFA4 | DMR response relative to the TUG891-induced response [4]: greater than 30%

O=C(O)CCc1ccc(NCc2cccc(Oc3ccccc3)c2)cc1 [GW9508]
Agonist efficacy in CHO-FFA1 cells compared with ALA [1]: partial agonism | DMR response in parental CHO-K1 cells [5]: negligible DMR response | DMR response in CHO-FFA4 cells [4]: minor response | IC50 [6]: 0.14 ± 0.01 µM | IC50 [7]: 12 ± 2.12 µM

Cc1cc(OCCCS(C)(=O)=O)cc(C)c1-c1cccc(COc2ccc3c(c2)OC[C@H]3CC(=O)O)c1 [TAK875]
DMR response in HT29 cells ([2]; TAK875 at 10 μM, MEDICA16): did not induce an observable signal | DMR response in parental CHO-K1 cells [5]: negligible DMR response | DMR response in CHO-FFA4 cells [4]: did not induce any response | IC50 [8]: > 20 µM | IC50 [7]: > 20 µM

Cc1ccc(-c2ccc(F)cc2COc2ccc(CCC(=O)O)cc2)cc1 [TUG891]
DMR response in parental CHO-K1 cells [5]: neither GSK137647A (Fig. 2F) nor TUG891 (data not shown) produced detectable DMR events | IC50 [7]: 0.48 ± 0.12 µM

CC(C)=CCC/C(C)=C/CC/C(C)=C/Cc1c(O)cc(C)c(C(=O)O)c1O [grifolic acid]
EC50 [9]: > 30 µM

CCCCCCCCCCCCCC[C@@H](O)[C@@H](O)[C@@H](N)CO [phytosphingosine]
EC50 [9]: 33.4 µM
